Measured values taken from ChEMBL document CHEMBL4145639, “Cytochalasans Produced by the Coculture of Aspergillus flavipes and Chaetomium globosum” (J Nat Prod, 2018).
Activity calls are given as the source filed them. The rule behind the calls is not given here.

Legend:
[1] = system: Escherichia coli; test: Antimicrobial activity against Escherichia coli by agar well diffusion method
[2] = system: Murine T-cell line; test: Immunomodulatory activity in Kunming mouse T cells assessed as inhibition of ConA-induced cell proliferation at 40 uM after 48 hrs by MTT assay; format: functional, cell-based
How it was run: (§1)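 Splenocytes came from three male KM mice (25 g), seeded at 5 × 10^5 cells/well. Stimulation was 5 μg/mL ConA (T cells) or 10 μg/mL LPS (B cells), with compounds in DMSO at final 40 μM. After 48 h culture, MTT was read at 570 nm. Stimulated and unstimulated controls set baseline proliferation.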

[3] = system: Staphylococcus aureus; test: Antimicrobial activity against Staphylococcus aureus by agar well diffusion method; format: functional, organism-based
How it was run: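 Agar-well diffusion against S. aureus (Gram-positive) and a Gram-negative organism the paper calls C. bacillus. Cefotaxime sodium and tetracycline served as positive controls, with solvent DMSO as the negative control.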

[4] = system: B-cell line; test: Immunomodulatory activity in Kunming mouse B cells assessed as inhibition of LPS-induced cell proliferation at 40 uM after 48 hrs by MTT assay; format: functional, cell-based
How it was run: as §1

[5] = system: MCF7; test: Antiproliferative activity against human MCF7 cells after 48 hrs by MTT assay; format: functional, cell-based; conditions: MCF7, 48 h
How it was run: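 Cells were grown in RPMI 1640 with 10% FBS, penicillin and streptomycin at 37 °C in 5% CO2 and seeded at 5000 cells/well. Compounds (50, 25, 12.5, 6.25, 3.12, 1.56 μM; final DMSO 0.5%) were added 24 h later and incubated 48 h. MTT was added for 4 h, cells lysed in SDS/isopropanol/HCl, and A570 read. Runs were triplicate, with doxorubicin as positive control. IC50 came from means ± SEM.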

| IC50 [5] [µM] | SMILES | Activity [1] | inhibition [2] | Activity [3] | inhibition [4] |
| --- | --- | --- | --- | --- | --- |
| – | C/C1=C\[C@H]2C=C(CO)[C@@H](C)[C@H]3[C@H](CC(C)C)NC(=O)[C@]32C(=O)CC[C@@H](O)C(=O)CC1 | inactive | Active | inactive | – |
| – | C/C1=C\[C@H]2C=C(CO)[C@@H](C)[C@H]3[C@H](CC(C)C)NC(=O)[C@]32C(=O)CC[C@H](O)C(=O)CC1 | inactive | Active | inactive | – |
| – | C/C1=C\[C@@H](C)C/C=C/[C@H]2[C@@H]3O[C@]3(C)[C@@H](C)[C@H]3[C@H](C(O)c4c[nH]c5ccccc45)NC(=O)[C@]32C(=O)CC[C@H](O)C1=O (stereo in doubt; 6) | inactive | Active | inactive | Active |
| – | C=C1[C@@H](C)[C@H]2[C@H](C(OC)c3c[nH]c4ccccc34)NC(=O)[C@]23C(=O)CC[C@H](O)C(=O)/C(C)=C/[C@@H](C)C/C=C/[C@H]3[C@@H]1O (stereo in doubt; 7) | inactive | Active | inactive | Active |
| – | COC(c1c[nH]c2ccccc12)[C@@H]1NC(=O)[C@@]23C(=O)CC[C@H](O)C(=O)/C(C)=C/[C@@H](C)C/C=C/[C@H]2[C@H](O)C(C)=C(C)[C@@H]13 (stereo in doubt; 9) | inactive | Active | inactive | Active |
| 20.7 | C=C1[C@@H](C)[C@H]2[C@H](C(OC)c3c[nH]c4ccccc34)NC(=O)[C@]23C(=O)CC[C@H](O)C(=O)/C(C)=C/[C@@H](C)C/C=C/[C@H]3[C@@H]1O (stereo in doubt; 8) [listing 1 of 2 here] | – | – | – | – |
| – | C/C1=C\[C@H]2C=C(CO)[C@@H](C)[C@H]3[C@H](CC(C)C)NC(=O)[C@]32C(=O)CCC(=O)[C@H](O)CC1 | inactive | – | inactive | Active |
| – | COC(c1c[nH]c2ccccc12)[C@@H]1NC(=O)[C@@]23C(=O)CC[C@H](O)C(=O)/C(C)=C/[C@@H](C)C/C=C/[C@H]2[C@H](O)C(C)=C(C)[C@@H]13 (stereo in doubt; 10) | inactive | – | inactive | Active |
| – | C=C1[C@@H](C)[C@H]2[C@H](C(OC)c3c[nH]c4ccccc34)NC(=O)[C@]23C(=O)CC[C@H](O)C(=O)/C(C)=C/[C@@H](C)C/C=C/[C@H]3[C@@H]1O (stereo in doubt; 8) [listing 2 of 2 here] | inactive | Active | inactive | Active |
| 27.9 | C/C1=C\[C@@H](C)C/C=C/[C@H]2[C@H](O)[C@@]3(C)O[C@@]4(CC56OC5Nc5ccccc56)NC(=O)[C@]2(C(=O)CC[C@H](O)C1=O)[C@H]4[C@@H]3C (stereo in doubt; 11) [listing 1 of 2 here] | – | – | – | – |
| – | C/C1=C\[C@@H](C)C/C=C/[C@H]2[C@H](O)[C@@]3(C)O[C@@]4(CC56OC5Nc5ccccc56)NC(=O)[C@]2(C(=O)CC[C@H](O)C1=O)[C@H]4[C@@H]3C (stereo in doubt; 12) | inactive | Active | inactive | – |
| – | C/C1=C\[C@@H](C)C/C=C/[C@H]2[C@@H]3O[C@]3(C)[C@@H](C)[C@H]3[C@H](C(O)c4c[nH]c5ccccc45)NC(=O)[C@]32C(=O)CC[C@H](O)C1=O (stereo in doubt; 5) | inactive | Active | inactive | – |
| – | C/C1=C\[C@@H](C)C/C=C/[C@H]2[C@H](O)[C@@]3(C)O[C@@]4(CC(=O)c5ccccc5N)NC(=O)[C@]2(C(=O)CC[C@H](O)C1=O)[C@H]4[C@@H]3C | inactive | Active | inactive | – |
| – | C/C1=C\[C@@H](C)C/C=C/[C@H]2[C@H](O)[C@@]3(C)O[C@@]4(CC56OC5Nc5ccccc56)NC(=O)[C@]2(C(=O)CC[C@H](O)C1=O)[C@H]4[C@@H]3C (stereo in doubt; 11) [listing 2 of 2 here] | inactive | – | inactive | – |
| – | C/C1=C\[C@H]2C=C(CO)[C@@H](C)[C@H]3[C@H](CC(C)C)NC(=O)[C@]32C(=O)CCC(=O)[C@@H](O)CC1 | inactive | Active | inactive | – |
